In the library only some 2.8% were active in any assay of this set; here they are far more common.
pPAFAH inh: inhibitors of human plasma PAF acetylhydrolase (pPAFAH); actives 1.5% (n = 330,000); inhibition, % at 3.39 µM; AID 463082; recombinant pPAFAH, FP-rhodamine probe fluorescence polarization; Q13093;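 active = inhibition above the mean inhibition across the screen plus 3 SD, cut at about 25% in these data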;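 also: inhibitors block binding of the rhodamine activity-based probe so polarization drops; 0% = enzyme with DMSO and 100% = wells lacking pPAFAH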
ARFGAP1 inhibitor: inhibits rat ARF GTPase activating protein 1; Q62848; Arfgap1-stimulated ARF1 GTP hydrolysis, GDP FP detection; inhibition, % at 16.5 µM; actives 0.26% (n = 360,000); AID 651572;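 active = inhibition above a per-plate limit, mean inhibition of low control wells plus 3 SD, cut at about 25% in these data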;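 also: 0% = DMSO wells with enzyme and 100% = wells lacking Arfgap1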
Target sequence (Q62848 1-136 limits assumed): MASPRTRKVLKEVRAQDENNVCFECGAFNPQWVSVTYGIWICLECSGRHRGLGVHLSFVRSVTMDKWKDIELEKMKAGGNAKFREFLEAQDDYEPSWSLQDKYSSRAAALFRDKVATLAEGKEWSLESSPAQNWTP
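Assay system: Rat Arfgap1 GAP domain (His6, aa 1-136), purified enzyme | Buffer or medium: HEPES 25 mM pH 7.5, NaCl 150 mM, MgCl2, DTT | Schedule: GTP hydrolysis reaction 2 h at 25 °C | Signal: FP of antibody-bound GDP Alexa 633 tracer, ex 620/em 688 nm | Measure: Percent inhibition of Arfgap1-stimulated GTP hydrolysis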
PAFAH1B3 inh: blocks human PAF acetylhydrolase 1B catalytic subunit 3. Q15102. recombinant PAFAH1B3, FP-rhodamine probe, fluorescence polarization. inhibition, % at 3.39 µM. actives 0.28% (n = 340,000). AID 492972;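 active = inhibition above the screen-wide average of all tested compounds plus 3 SD, cut at about 25% in these data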;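 also: 0% = enzyme with DMSO only and 100% = wells lacking PAFAH1B3 protein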
Target sequence (Q15102 whole entry, looked up): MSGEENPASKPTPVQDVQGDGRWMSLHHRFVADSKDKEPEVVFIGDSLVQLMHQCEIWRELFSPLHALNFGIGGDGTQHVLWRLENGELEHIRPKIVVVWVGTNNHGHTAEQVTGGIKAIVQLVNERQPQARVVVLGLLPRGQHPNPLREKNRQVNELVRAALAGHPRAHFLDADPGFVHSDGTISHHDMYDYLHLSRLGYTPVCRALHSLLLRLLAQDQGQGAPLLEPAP
ASAP1 GAP inh: blocks human ASAP1-stimulated Arf1 GTP hydrolysis; GDP FP detection; inhibition, % at 16.5 µM; actives 0.19% (n = 360,000); in the data active = inhibition above about 25%;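 also: 0% = vehicle with enzyme and substrate and 100% = no enzyme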
PAFAH1B2 FP inh: blocks human PAF acetylhydrolase 1b catalytic subunit 2; AID 492953; recombinant PAFAH1B2, FP-rhodamine activity probe, fluorescence polarization; inhibition, % at 3.39 µM; P68402; actives 1.2% (n = 340,000);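 active = inhibition above the mean of all tested compounds plus 3 SD, cut at about 24% in these data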;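 also: 0% = enzyme with DMSO and 100% = wells lacking PAFAH1B2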
Target sequence (P68402 whole entry, looked up): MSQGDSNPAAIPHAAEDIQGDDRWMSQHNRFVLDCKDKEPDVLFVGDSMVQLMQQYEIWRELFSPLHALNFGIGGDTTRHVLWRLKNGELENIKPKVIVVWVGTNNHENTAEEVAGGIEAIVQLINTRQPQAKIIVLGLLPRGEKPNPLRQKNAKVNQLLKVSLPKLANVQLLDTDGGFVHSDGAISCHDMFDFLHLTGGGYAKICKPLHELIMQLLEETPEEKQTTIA
PAFAH2 inh: PAFAH2 (human) inhibition; Q99487; recombinant PAFAH2, FP-rhodamine activity probe, fluorescence polarization; inhibition, % at 3.39 µM; actives 0.99% (n = 340,000);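 active = inhibition above the mean over all tested compounds plus 3 SD, cut at about 30% in these data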;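 also: inhibitors block probe labeling of enzyme so polarization drops; 0% = enzyme with DMSO and 100% = wells lacking PAFAH2 protein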
The depositor's hits bear a star; / = no result given.

SMILES	pPAFAH inh	ARFGAP1 inhibitor	PAFAH1B3 inh	ASAP1 GAP inh	PAFAH1B2 FP inh	PAFAH2 inh
O=C(NCCCN1CCOCC1)c1cc(-c2ccc(F)cc2)no1	6	6	-1	5	5	5
C=CC#CC[N+]1(CC#Cc2ccccc2)CCOCC1	/	97*	7	87*	5	1
Cc1ccc(S(=O)(=O)/N=C2/C=C(Sc3ncn[nH]3)C(=O)c3ccccc32)cc1	9	/	48*	/	51*	75*
O=C(NCC1COCCO1)c1cc(COc2c(F)cccc2F)on1 (stereo unspecified)	25*	2	3	9	-2	0
O=C1CCCCC1C1(O)C(=O)Nc2ccccc21 (stereo unspecified)	/	4	/	-10	/	/
Cn1cccc1CC(=O)N/N=C\c1c2ccccc2cc2ccccc12	27*	0	1	-12	5	17
Cc1cc2c3c([nH]c2cc1S(=O)(=O)N1CCC2(CC1)OCCO2)CCCC3=O	1	10	-2	0	1	6
CN(Cc1ccccc1)C(=O)c1[nH]cnc1C(=O)NC1CCN(C(=O)OC(C)(C)C)CC1	3	-9	9	-9	0	1
CC(CNC(=O)CN1C(=O)NC2(CCOc3ccccc32)C1=O)c1ccccc1 (stereo unspecified)	-4	0	4	13	28*	-6
Cn1c(=O)c2ccccc2n(C)c1=O	/	3	/	9	/	/
COc1ccc(OC)c(Nc2nc(-c3sc(NC(=O)CC(C)C)nc3C)cs2)c1	30*	9	10	5	8	3
O=C1CCCN1c1ccc(S(=O)(=O)Oc2ccc(Cl)cc2)cc1[N+](=O)[O-]	-1	4	-4	5	69*	2
O=C1OCC(c2ccccc2)=C1c1ccccc1	4	1	6	-9	-1	2
C[C@@H](C(=O)OCC(=O)c1ccc(F)c(F)c1)N1C(=O)C2CCCCC2C1=O (stereo partly specified)	28*	0	3	-6	3	20
CC(C)c1ccc(/C=N/n2c(COc3ccccc3)n[nH]c2=S)cc1	10	5	24	1	29*	35*
O=C1CS/C(=N\C(=O)N2c3ccccc3Sc3ccccc32)N1	26*	-11	-1	7	25*	-5
O=C(Nc1cc(S(=O)(=O)N2CCCCC2)ccc1Cl)c1ccccc1NS(=O)(=O)c1ccc(F)cc1	22	-7	18	-2	30*	2
Cc1ccc(NC(=O)COC(=O)CC2CCCC2)cc1Cl	18	/	7	/	-4	68*
O=C(Nc1nnc(S(=O)(=O)Nc2ccccc2)s1)C1CCCCC1	2	8	-1	5	7	-3
COc1cc(/C=C2/SC(=S)NC2=O)ccc1OS(=O)(=O)c1ccc(C)cc1	5	/	-5	/	43*	-5
CCc1cc2c(=O)[nH]c(-c3ccccn3)nc2s1	3	14	13	6	3	1
CCOc1cc(/C=C2\SC(=O)N(CC(=O)Nc3ccccc3F)C2=O)cc([N+](=O)[O-])c1O	32*	-1	15	-10	8	34*
Cc1ccc(SCC(=O)OCC(=O)N2CCN(C(=O)c3ccco3)CC2)c(C)c1	34*	-10	3	-1	12	16
CCCn1c(CCC(=O)O)ccc1-c1ccc(OC)cc1	20	2	13	-1	0	10
N#Cc1ccccc1CN1C(=O)S/C(=C/c2cccn2-c2ccc(C(=O)O)cc2)C1=O	9	-5	5	-1	-2	17
SMILES	pPAFAH inh	ARFGAP1 inhibitor	PAFAH1B3 inh	ASAP1 GAP inh	PAFAH1B2 FP inh	PAFAH2 inh
Cn1nc(C(=O)O)c(=O)n(C)c1=O	/	5	2	-7	1	2
COc1ccc(/C=C/C(=O)OCC(=O)NC2CCCC(C)C2C)c(OC)c1 (stereo unspecified)	29*	11	-1	-12	-2	76*
CCOc1ccc2nc(NC(=O)CSc3nc(-c4ccccc4)c(C#N)c(=O)[nH]3)sc2c1	/	2	2	-6	82*	-12
O=C(c1ccccc1)c1ccc(OC(=O)C2CCCCC2)cc1	3	5	-2	7	4	14
CCN(CC)CCNC(=O)c1cc(-c2ccco2)nc2ccccc12	-1	-3	9	7	8	7
COc1cccc(CN(C)C(=O)COc2ccc(C(=O)c3ccc(Cl)cc3)cc2)c1OC	28*	11	-2	-8	2	5
CC(C)n1c(=S)[nH]c2scc(-c3cccs3)c2c1=O	33*	0	1	5	-3	11
COc1cccc2c1C(=O)c1c(O)c3c(c(O)c1C2=O)CC(O)(C(C)=O)CC3OC1CC(N(C)C)C(O)C(C)O1 (stereo unspecified)	/	5	46*	7	59*	62*
C[C@H](CO)N1C[C@H](C)[C@@H](CN(C)C(=O)NC2CCCCC2)Oc2c(NC(=O)Cc3ccccc3)cccc2C1=O	-2	11	2	2	8	-2
Cc1ccsc1C(=O)N1CCC1(C)C(=O)NS(=O)(=O)c1ccc(Br)cc1 (stereo unspecified)	/	-1	/	-4	/	/
COc1cccc2c(Nc3ccccc3C)cc(C)nc12	12	-9	-5	8	1	5
CC(C)C[C@@H](CNCC(=O)[C@H](CC(=O)O)NC(=O)c1[nH]cnc1C(=O)N[C@H](CN)CC(C)C)NC(=O)c1nc[nH]c1C(=O)N[C@@H](Cc1ccccc1)C(=O)O	/	-5	10	-7	10	0
Nc1c(C(=O)OCC(=O)Nc2ccc(Cl)cc2[N+](=O)[O-])[nH]c(=O)[nH]c1=O	33*	1	2	-15	1	-4
O=C(N/N=C/c1cc(Cl)cc([N+](=O)[O-])c1O)c1ccc2c(c1)OCO2	12	-12	11	-4	-1	10
COCC(C)NC(=O)NC1(C(F)(F)F)Oc2ccc(Cl)cc2O1 (stereo unspecified)	-1	-6	2	6	25*	2
CCCS(=O)(=O)NC(=O)C1(C)CCCN(C(=O)c2cc(C(C)(C)C)nn2C)C1 (stereo unspecified)	/	2	/	5	/	/
COC(=O)N/N=C/c1ccc(-c2ccc(Cl)cc2Cl)o1	0	2	4	-9	-3	2
Cc1cc(C(=O)OCC(=O)NCc2cccs2)ccc1[N+](=O)[O-]	31*	-3	5	-9	5	19
Cc1ccc(CNc2nc3cc(-c4ccccc4)sc3c(=O)n2C)c(C)c1	/	-1	/	5	/	/

Screens (PubChem BioAssay)
